Measured values reported in ChEMBL document CHEMBL1275408, “A chemical genomic screen in Saccharomyces cerevisiae reveals a role for diphthamidation of translation elongation factor 2 in inhibition of protein synthesis by sordarin” (2008).
Calls of active or inactive are those of the source. No cut-off for these calls is given here.

Tests used:
[1] = test system: Saccharomyces cerevisiae; test: Antifungal activity against Saccharomyces cerevisiae BY4741 harboring CTF3 YLR381W mutant gene by spectrophotometry; type: functional
Summary of the method: (§1)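 Screen of BY4741 KanMX4 deletion strains pre-grown 3 days at 28°C in YPD with G418 (150 mg/liter), then pinned into liquid SC containing GM193663. The sensitivity screen used 2 ng/ml; the resistance screen used 62.5 ng/ml, with validation at 62.5, 125 and 500 ng/ml. OD595 was read every 24 h over 5 days at 28°C. Growth was scored relative to wild type and to drug-free controls. Retests were at least in duplicate.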

[2] = test system: Saccharomyces cerevisiae; test: Antifungal activity against Saccharomyces cerevisiae BY4741 harboring ADY3 YDL239C mutant gene by spectrophotometry; type: functional; summary of the method: as §1
[3] = test system: Saccharomyces cerevisiae; test: Antifungal activity against Saccharomyces cerevisiae BY4741 harboring DHH1 YDL160C mutant gene by spectrophotometry; type: functional; summary of the method: as §1
[4] = test system: Saccharomyces cerevisiae; test: Antifungal activity against Saccharomyces cerevisiae BY4741 harboring DJP1 YIR004W mutant gene by spectrophotometry; type: functional; summary of the method: as §1
[5] = test system: Saccharomyces cerevisiae; test: Antifungal activity against Saccharomyces cerevisiae BY4741 harboring BAP2 YBR068C mutant gene by spectrophotometry; type: functional; summary of the method: as §1
[6] = test system: Saccharomyces cerevisiae; test: Antifungal activity against Saccharomyces cerevisiae BY4741 harboring HMI1 YOL095C mutant gene by spectrophotometry; type: functional; summary of the method: as §1
[7] = test system: Saccharomyces cerevisiae; test: Antifungal activity against Saccharomyces cerevisiae BY4741 harboring GGC1 YDL198C mutant gene by spectrophotometry; type: functional; summary of the method: as §1
[8] = test system: Saccharomyces cerevisiae; test: Antifungal activity against Saccharomyces cerevisiae BY4741 harboring ADE4 YMR300C mutant gene by spectrophotometry; type: functional; summary of the method: as §1
[9] = test system: Saccharomyces cerevisiae; test: Antifungal activity against Saccharomyces cerevisiae BY4741 harboring ARO3 YDR035W mutant gene by spectrophotometry; type: functional; summary of the method: as §1
[10] = test system: Saccharomyces cerevisiae; test: Antifungal activity against Saccharomyces cerevisiae BY4741 harboring SER1 YOR184W mutant gene by spectrophotometry; type: functional
Summary of the method: (§2)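 Haploid MATa BY4741 KanMX4 deletion strains pinned from frozen stocks into YPD + G418 (150 mg/liter), grown 3 days at 28°C to confluence, then pin-replicated into SC liquid with no drug or sordarin derivative GM193663 (2 ng/ml sensitivity; 62.5 ng/ml resistance). 28°C, OD595 read every 24 h for 5 days; growth scored relative to wild type on same plate and to untreated mutant.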

[11] = test system: Saccharomyces cerevisiae; test: Antifungal activity against Saccharomyces cerevisiae BY4741 harboring KTR7 YIL085C mutant gene by spectrophotometry; type: functional; summary of the method: as §1
[12] = test system: Saccharomyces cerevisiae; test: Antifungal activity against Saccharomyces cerevisiae BY4741 harboring DSK2 YMR276W mutant gene by spectrophotometry; type: functional; summary of the method: as §1
[13] = test system: Saccharomyces cerevisiae; test: Antifungal activity against Saccharomyces cerevisiae BY4741 harboring DOC1 YGL240W mutant gene by spectrophotometry; type: functional; summary of the method: as §1
[14] = test system: Saccharomyces cerevisiae; test: Antifungal activity against Saccharomyces cerevisiae BY4741 harboring NAT3 YPR131C mutant gene by spectrophotometry; type: functional; summary of the method: as §2
[15] = test system: Saccharomyces cerevisiae; test: Antifungal activity against Saccharomyces cerevisiae BY4741 harboring PTP3 YER075C mutant gene by spectrophotometry; type: functional; summary of the method: as §2
[16] = test system: Saccharomyces cerevisiae; test: Antifungal activity against Saccharomyces cerevisiae BY4741 harboring FUN12 YAL035W mutant gene by spectrophotometry; type: functional; summary of the method: as §1
[17] = test system: Saccharomyces cerevisiae; test: Antifungal activity against Saccharomyces cerevisiae BY4741 harboring MSR1 YHR091C mutant gene by spectrophotometry; type: functional; summary of the method: as §2
[18] = test system: Saccharomyces cerevisiae; test: Antifungal activity against Saccharomyces cerevisiae BY4741 harboring MRPL24 YMR193W mutant gene by spectrophotometry; type: functional; summary of the method: as §2
[19] = test system: Saccharomyces cerevisiae; test: Antifungal activity against Saccharomyces cerevisiae BY4741 harboring RSM19 YNR037C mutant gene by spectrophotometry; type: functional; summary of the method: as §2
[20] = test system: Saccharomyces cerevisiae; test: Antifungal activity against Saccharomyces cerevisiae BY4741 harboring RPL12B YDR418W mutant gene by spectrophotometry; type: functional; summary of the method: as §2
[21] = test system: Saccharomyces cerevisiae; test: Antifungal activity against Saccharomyces cerevisiae BY4741 harboring DPH5 YLR172C mutant gene by spectrophotometry; type: functional; summary of the method: as §1
[22] = test system: Saccharomyces cerevisiae; test: Antifungal activity against Saccharomyces cerevisiae BY4741 harboring DPH2 YKL191W mutant gene by spectrophotometry; type: functional; summary of the method: as §1
[23] = test system: Saccharomyces cerevisiae; test: Antifungal activity against Saccharomyces cerevisiae BY4741 harboring SPS1 YDR523C mutant gene assessed as reduction in fungal growth at 2 ng/ml by spectrophotometry; type: functional, organism-based
Summary of the method: (§3)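 Deletion strains (BY4741 background) pre-grown 3 days at 28°C in YPD + G418 (150 mg/liter), then pin-replicated into SC liquid containing 2 ng/ml GM193663 or no drug. 28°C, OD595 every 24 h over 5 days; growth scored against wild type on same plate and against drug-free mutant control; hits retested at least in duplicate at 2 ng/ml.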

[24] = test system: Saccharomyces cerevisiae; test: Antifungal activity against Saccharomyces cerevisiae BY4741 harboring NOT5 YPR072W mutant gene assessed as reduction in fungal growth at 2 ng/ml by spectrophotometry; type: functional, organism-based; summary of the method: as §3
[25] = test system: Saccharomyces cerevisiae; test: Antifungal activity against Saccharomyces cerevisiae BY4741 harboring HEM14 YER014W mutant gene assessed as reduction in fungal growth at 2 ng/ml by spectrophotometry; type: functional, organism-based
Summary of the method: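 Haploid BY4741 KanMX4 deletion strains pre-grown in YPD with G418 (150 mg/liter) for 3 days at 28°C. They were then pin-replicated into liquid SC with sordarin derivative GM193663 at 2 ng/ml, or without drug. Plates were incubated at 28°C and OD595 read every 24 h for 5 days. Growth was scored against wild type on the same plate and against the drug-free mutant. Hits were retested at least in duplicate.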

[26] = test system: Saccharomyces cerevisiae; test: Antifungal activity against Saccharomyces cerevisiae BY4741 harboring deletion mutation in dph4 gene at 300 to 500 ng/ml after 24 hrs by liquid growth assay; type: functional
[27] = test system: Saccharomyces cerevisiae; test: Antifungal activity against Saccharomyces cerevisiae BY4741 harboring deletion mutation in dph5 gene at 100 ng/ml by plate assay; type: functional, organism-based
Summary of the method: (§4)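 Spot test on solid SC glucose plates with or without 100 ng/ml sordarin. Drops of 10^5 cells plus 10-fold serial dilutions of each dph deletion strain were spotted alongside the parental strain. Plates were incubated at 28°C for 6 days and imaged every 24 h.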

[28] = test system: Saccharomyces cerevisiae; test: Antifungal activity against Saccharomyces cerevisiae BY4741 harboring deletion mutation in dph3 gene at 100 ng/ml by plate assay; type: functional, organism-based; summary of the method: as §4
[29] = test system: Saccharomyces cerevisiae; test: Antifungal activity against Saccharomyces cerevisiae BY4741 harboring RMD9 YGL107C mutant gene by spectrophotometry; type: functional; summary of the method: as §2
[30] = test system: Saccharomyces cerevisiae; test: Antifungal activity against Saccharomyces cerevisiae BY4741 harboring YER184C mutation in unknown gene by spectrophotometry; type: functional
Summary of the method: (§5)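 Deletion strains from the nonessential haploid MATa BY4741 collection (KanMX4 replacement) were grown in YPD with G418 at 28°C for 3 days, then pinned into liquid SC with or without sordarin derivative GM193663 (2 ng/ml for sensitivity, 62.5 ng/ml for resistance). Cultures were kept at 28°C and read at OD595 every 24 h for 5 days. Growth was scored against wild type on the same plate and against the drug-free control. Hits were retested at least in duplicate.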

[31] = test system: Saccharomyces cerevisiae; test: Antifungal activity against Saccharomyces cerevisiae BY4741 harboring YDR042C mutation in unknown gene by spectrophotometry; type: functional; summary of the method: as §5
[32] = test system: Saccharomyces cerevisiae; test: Antifungal activity against Saccharomyces cerevisiae BY4741 harboring YMR141C mutation in unknown gene by spectrophotometry; type: functional; summary of the method: as §5
[33] = test system: Saccharomyces cerevisiae; test: Antifungal activity against Saccharomyces cerevisiae BY4741 harboring YLR202C mutation in unknown gene by spectrophotometry; type: functional; summary of the method: as §5
[34] = test system: Saccharomyces cerevisiae; test: Antifungal activity against Saccharomyces cerevisiae BY4741 harboring SCS22 YBL091C-A mutant gene by spectrophotometry; type: functional; summary of the method: as §2

## CO[C@H]1[C@@H](O)[C@H](O)[C@H](OC[C@@]23C[C@@H]4[C@H](C)CC[C@H]4[C@@]4(C=O)CC2C=C(C(C)C)[C@@]34C(=O)O)O[C@@H]1C [SORDARIN]
[1]
  MIC: > 0.125 mg/L
[2]
  MIC: > 0.0625 mg/L
[3]
  MIC: > 0.125 mg/L
[4]
  MIC: > 0.5 mg/L
[5]
  MIC: > 0.125 mg/L
[6]
  MIC: > 0.125 mg/L
[7]
  MIC: > 0.5 mg/L
[8]
  MIC: > 0.5 mg/L
[9]
  MIC: > 0.5 mg/L
[10]
  MIC: > 0.5 mg/L
[11]
  MIC: > 0.5 mg/L
[12]
  MIC: > 0.5 mg/L
[13]
  MIC: > 0.5 mg/L
[14]
  MIC: > 0.0625 mg/L
[15]
  MIC: > 0.125 mg/L
[16]
  MIC: > 0.125 mg/L
[17]
  MIC: > 0.125 mg/L
[18]
  MIC: > 0.125 mg/L
[19]
  MIC: > 0.5 mg/L
[20]
  MIC: > 0.5 mg/L
[21]
  MIC: > 0.5 mg/L
[22]
  MIC: > 0.5 mg/L
[23]
  Activity: Active
[24]
  Activity: Active
[25]
  Activity: Active
[26]
  Activity: 50%
[27]
  MIC: inactive
[28]
  MIC: inactive
[29]
  MIC: > 0.125 mg/L
[30]
  MIC: > 0.125 mg/L
[31]
  MIC: > 0.125 mg/L
[32]
  MIC: > 0.5 mg/L
[33]
  MIC: > 0.5 mg/L
[34]
  MIC: > 0.5 mg/L
